Assay results reported in ChEMBL document CHEMBL4261585, “Synthesis of 1,2,3-triazole linked 4(3H)-Quinazolinones as potent antibacterial agents against multidrug-resistant Staphylococcus aureus” (Eur J Med Chem, 2018).
Values after ≈ are worked out from the molar mass of the structure shown.

Experiments:
Pseudomonas aeruginosa = assay: Antibacterial activity against Pseudomonas aeruginosa ATCC 27853 after 16 to 18 hrs by CLSI method; type: functional
Outline: (§1)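 Broth microdilution MIC per CLSI. A single colony from Mueller-Hinton agar is grown overnight in cation-supplemented Mueller-Hinton broth (37 °C, shaking, 18–24 h). Incubation is 37 °C for 16–18 h. MIC is the lowest concentration with no visible growth. Three independent runs, each in duplicate.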

[1] = system: Mycobacterium tuberculosis; assay: Antimycobacterial activity against Mycobacterium tuberculosis H37Rv ATCC 27294 after 7 days by pesto blue-dye based broth microdilution assay; type: functional; conditions: H37Rv ATCC 27294, 168 h
Outline: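 Broth microdilution in Middlebrook 7H9 with 10% ADC-Tween-80 (0.2% glycerol, 0.05% Tween-80). Compound is added from 10 mg/mL DMSO stocks as two-fold dilutions, 64–0.5 mg/L. Plates are incubated 7 days at 37 °C and read with PrestoBlue resazurin dye. MIC is the lowest concentration inhibiting visible growth, three replicates in duplicate.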

[2] = system: Mycolicibacterium fortuitum; assay: Antimycobacterial activity against Mycobacterium fortuitum by pesto blue-dye based broth microdilution assay; type: functional
Staphylococcus aureus [3] = assay: Antibacterial activity against Staphylococcus aureus ATCC 29213 after 16 to 18 hrs by CLSI method; type: functional; outline: as §1
Acinetobacter baumannii [4] = assay: Antibacterial activity against Acinetobacter baumannii BAA-1605 after 16 to 18 hrs by CLSI method; type: functional; outline: as §1
Klebsiella pneumoniae = assay: Antibacterial activity against Klebsiella pneumoniae ATCC BAA-1705 after 16 to 18 hrs by CLSI method; type: functional; outline: as §1
[5] = system: Mycobacteroides abscessus; assay: Antimycobacterial activity against Mycobacterium abscessus by pesto blue-dye based broth microdilution assay; type: functional
[6] = Selectivity index, ratio of CC50 for African green monkey Vero cells to MIC for Staphylococcus aureus ATCC 29213; type: toxicity; conditions: read-out: Selectivity Index
Outline: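 Selectivity index is calculated as the Vero CC50 divided by the MIC against S. aureus ATCC 29213. CC50 comes from a 72 h MTT assay at 100–5 mg/L. MIC comes from CLSI broth microdilution at ~10⁶ CFU/mL, 37 °C, 16–18 h.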

Escherichia coli [7] = assay: Antibacterial activity against Escherichia coli ATCC 25922 after 16 to 18 hrs by CLSI method; type: functional; outline: as §1
Mycobacteroides chelonae = assay: Antimycobacterial activity against Mycobacterium chelonae by pesto blue-dye based broth microdilution assay; type: functional
[8] = Cytotoxicity against African green monkey Vero cells after 72 hrs by MTT assay; type: cell-based; conditions: chlorocebus sabaeus
Outline: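 Vero cells are seeded at ~10³ per well and held 24 h at 37 °C, 5% CO₂. Compound at 100–5 mg/L is then added for 72 h. MTT is added at […], and formazan is dissolved in DMSO and read at 540 nm. CC50 is the lowest concentration giving 50% loss of viability. Doxorubicin is the positive control. Triplicate experiments.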

Staphylococcus aureus [9] = assay: Antibacterial activity against methicillin-resistant Staphylococcus aureus NR10192 by CLSI method; type: functional
Outline: (§2)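 Broth microdilution to CLSI. A single colony from Mueller-Hinton agar is grown overnight in cation-supplemented MHB at 37 °C with shaking, 18–24 h. Levofloxacin is the reference. MIC is the lowest concentration with no visible growth, from three independent runs in duplicate.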

Staphylococcus aureus [10] = assay: Antibacterial activity against methicillin-resistant Staphylococcus aureus NR10129 by CLSI method; type: functional; outline: as §2
Staphylococcus aureus [11] = assay: Antibacterial activity against methicillin-sensitive Staphylococcus aureus ATCC 29213 by CLSI method; type: functional; outline: as §2
Staphylococcus aureus [12] = assay: Antibacterial activity against methicillin-resistant Staphylococcus aureus NR119 by CLSI method; type: functional; outline: as §2
Staphylococcus aureus [13] = assay: Antibacterial activity against methicillin-resistant Staphylococcus aureus NR10193 by CLSI method; type: functional; outline: as §2
Staphylococcus aureus [14] = assay: Antibacterial activity against vancomycin-resistant Staphylococcus aureus VRS12 by CLSI method; type: functional; outline: as §2
Staphylococcus aureus [15] = assay: Antibacterial activity against methicillin-resistant Staphylococcus aureus NR10198 by CLSI method; type: functional; outline: as §2
Staphylococcus aureus [16] = assay: Antibacterial activity against vancomycin-resistant Staphylococcus aureus VRS4 by CLSI method; type: functional; outline: as §2
Staphylococcus aureus [17] = assay: Antibacterial activity against methicillin-resistant Staphylococcus aureus NR10191 by CLSI method; type: functional; outline: as §2
Staphylococcus aureus [18] = assay: Antibacterial activity against vancomycin-resistant Staphylococcus aureus VRS1 by CLSI method; type: functional; outline: as §2
Staphylococcus aureus [19] = assay: Antibacterial activity against methicillin-resistant Staphylococcus aureus NR10194 by CLSI method; type: functional; outline: as §2
Staphylococcus aureus [20] = assay: Antibacterial activity against methicillin-resistant Staphylococcus aureus NR10186 by CLSI method; type: functional; outline: as §2
Escherichia coli [21] = assay: Antibacterial activity against Escherichia coli ATCC 25922 after 16 to 18 hrs in presence of PMBN by CLSI method; type: functional
Outline: (§3)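 MIC per CLSI broth microdilution with compound combined with a sub-lethal level of polymyxin B nonapeptide. Inoculum is ~10⁶ CFU/mL in cation-supplemented Mueller-Hinton broth. Incubation is 37 °C for 16–18 h. MIC is read as the absence of visible growth. Three independent runs, each in duplicate.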

Acinetobacter baumannii [22] = assay: Antibacterial activity against Acinetobacter baumannii BAA-1605 after 16 to 18 hrs in presence of PMBN by CLSI method; type: functional; outline: as §3

## Cc1cccc(-n2cc(COc3cccc(-n4c(/C=C/c5ccc(C#N)cc5)nc5ccccc5c4=O)c3)nn2)c1
Pseudomonas aeruginosa
  MIC: > 64 µg/mL
[1]
  MIC: > 64 µg/mL
[2]
  MIC: > 64 µg/mL
Staphylococcus aureus [3]
  MIC: 0.5 µg/mL (≈ 0.932 µM)
Acinetobacter baumannii [4]
  MIC: > 64 µg/mL
Klebsiella pneumoniae
  MIC: > 64 µg/mL
[5]
  MIC: > 64 µg/mL
[6]
  selectivity ratio: 40
Escherichia coli [7]
  MIC: > 64 µg/mL
Mycobacteroides chelonae
  MIC: > 64 µg/mL
[8]
  CC50 at 72 h: 20 µg/mL (≈ 37.3 µM)

## O=c1c2ccccc2nc(/C=C/c2ccc(Cl)cc2)n1-c1cccc(OCc2cn(-c3cccc(F)c3)nn2)c1
Pseudomonas aeruginosa
  MIC: > 64 µg/mL
[1]
  MIC: > 64 µg/mL
[2]
  MIC: > 64 µg/mL
Staphylococcus aureus [3]
  MIC: 4 µg/mL (≈ 7.27 µM)
Acinetobacter baumannii [4]
  MIC: > 64 µg/mL
Klebsiella pneumoniae
  MIC: > 64 µg/mL
[5]
  MIC: > 64 µg/mL
Escherichia coli [7]
  MIC: > 64 µg/mL
Mycobacteroides chelonae
  MIC: > 64 µg/mL

## COc1ccc(-n2cc(COc3cccc(-n4c(/C=C/c5ccc(C#N)cc5)nc5ccccc5c4=O)c3)nn2)cc1
Pseudomonas aeruginosa
  MIC: > 64 µg/mL
[1]
  MIC: > 64 µg/mL
[2]
  MIC: > 64 µg/mL
Staphylococcus aureus [3]
  MIC: 4 µg/mL (≈ 7.24 µM)
Acinetobacter baumannii [4]
  MIC: > 64 µg/mL
Klebsiella pneumoniae
  MIC: > 64 µg/mL
[5]
  MIC: > 64 µg/mL
Escherichia coli [7]
  MIC: > 64 µg/mL
Mycobacteroides chelonae
  MIC: > 64 µg/mL

## N#Cc1ccc(/C=C/c2nc3ccccc3c(=O)n2-c2cccc(OCc3cn(-c4cccc(F)c4)nn3)c2)cc1
Pseudomonas aeruginosa
  MIC: > 64 µg/mL
[1]
  MIC: > 64 µg/mL
[2]
  MIC: > 64 µg/mL
Staphylococcus aureus [3]
  MIC: 0.5 µg/mL (≈ 0.925 µM)
Acinetobacter baumannii [4]
  MIC: > 64 µg/mL
Klebsiella pneumoniae
  MIC: > 64 µg/mL
[5]
  MIC: > 64 µg/mL
Escherichia coli [7]
  MIC: > 64 µg/mL
Mycobacteroides chelonae
  MIC: > 64 µg/mL

## N#Cc1ccc(/C=C/c2nc3ccccc3c(=O)n2-c2cccc(OCc3cn(-c4ccc(Cl)cc4)nn3)c2)cc1
Pseudomonas aeruginosa
  MIC: > 64 µg/mL
[1]
  MIC: > 64 µg/mL
[2]
  MIC: > 64 µg/mL
Staphylococcus aureus [3]
  MIC: 0.5 µg/mL (≈ 0.898 µM)
Acinetobacter baumannii [4]
  MIC: > 64 µg/mL
Klebsiella pneumoniae
  MIC: > 64 µg/mL
[5]
  MIC: > 64 µg/mL
[6]
  selectivity ratio: 40
Escherichia coli [7]
  MIC: > 64 µg/mL
Mycobacteroides chelonae
  MIC: > 64 µg/mL
[8]
  CC50 at 72 h: 20 µg/mL (≈ 35.9 µM)

## C[C@H]1COc2c(N3CCN(C)CC3)c(F)cc3c(=O)c(C(=O)O)cn1c23.C[C@H]1COc2c(N3CCN(C)CC3)c(F)cc3c(=O)c(C(=O)O)cn1c23.O [LEVOFLOXACIN]
Staphylococcus aureus [9]
  MIC: 8 µg/mL
Pseudomonas aeruginosa
  MIC: 0.5 µg/mL
Staphylococcus aureus [10]
  MIC: 0.5 µg/mL
Staphylococcus aureus [11]
  MIC: 0.5 µg/mL
Staphylococcus aureus [12]
  MIC: 16 µg/mL
Staphylococcus aureus [3]
  MIC: 0.125 µg/mL
Staphylococcus aureus [13]
  MIC: 32 µg/mL
Staphylococcus aureus [14]
  MIC: 32 µg/mL
Staphylococcus aureus [15]
  MIC: 32 µg/mL
Staphylococcus aureus [16]
  MIC: > 64 µg/mL
Staphylococcus aureus [17]
  MIC: 32 µg/mL
Klebsiella pneumoniae
  MIC: 64 µg/mL
Staphylococcus aureus [18]
  MIC: 32 µg/mL
Staphylococcus aureus [19]
  MIC: 0.5 µg/mL
Staphylococcus aureus [20]
  MIC: 8 µg/mL

## C[C@@H](O)[C@H]1C(=O)N2C(C(=O)O)=C(S[C@@H]3CN[C@H](C(=O)N(C)C)C3)[C@H](C)[C@H]12 [MEROPENEM]
Staphylococcus aureus [9]
  MIC: 64 µg/mL (≈ 167 µM)
Staphylococcus aureus [10]
  MIC: 16 µg/mL (≈ 41.7 µM)
Staphylococcus aureus [11]
  MIC: 4 µg/mL (≈ 10.4 µM)
Staphylococcus aureus [12]
  MIC: > 64 µg/mL
Staphylococcus aureus [13]
  MIC: > 64 µg/mL
Staphylococcus aureus [14]
  MIC: > 64 µg/mL
Staphylococcus aureus [15]
  MIC: > 64 µg/mL
Staphylococcus aureus [16]
  MIC: > 64 µg/mL
Staphylococcus aureus [17]
  MIC: > 64 µg/mL
Staphylococcus aureus [18]
  MIC: > 64 µg/mL
Staphylococcus aureus [19]
  MIC: 4 µg/mL (≈ 10.4 µM)
Staphylococcus aureus [20]
  MIC: 16 µg/mL (≈ 41.7 µM)

## CO[C@H]1/C=C/O[C@@]2(C)Oc3c(C)c(O)c4c(O)c(c(/C=N/N5CCN(C)CC5)c(O)c4c3C2=O)NC(=O)/C(C)=C\C=C\[C@H](C)[C@H](O)[C@@H](C)[C@@H](O)[C@@H](C)[C@H](OC(C)=O)[C@@H]1C [RIFAMPIN]
Escherichia coli [21]
  MIC: 0.125 µg/mL
Acinetobacter baumannii [4]
  MIC: 4 µg/mL (≈ 4.86 µM)
Acinetobacter baumannii [22]
  MIC: 0.25 µg/mL
Escherichia coli [7]
  MIC: 4 µg/mL (≈ 4.86 µM)

## CN[C@H](CC(C)C)C(=O)N[C@H]1C(=O)N[C@@H](CC(N)=O)C(=O)N[C@H]2C(=O)N[C@H]3C(=O)N[C@H](C(=O)N[C@H](C(=O)O)c4cc(O)cc(O)c4-c4cc3ccc4O)[C@H](O)c3ccc(c(Cl)c3)Oc3cc2cc(c3O[C@@H]2O[C@H](CO)[C@@H](O)[C@H](O)[C@H]2O[C@H]2C[C@](C)(N)[C@H](O)[C@H](C)O2)Oc2ccc(cc2Cl)[C@H]1O [VANCOMYCIN]
Staphylococcus aureus [14]
  MIC: > 64 µg/mL
Staphylococcus aureus [16]
  MIC: > 64 µg/mL
Staphylococcus aureus [18]
  MIC: > 64 µg/mL
